CASP6 VEID inh: human caspase-6 inhibitors, primary screen, biochemical, VEID-R110 fluorescence, single point, set 2. hit rate 0.53% among 350,000. inhibition, % at 12.5 µM. purified caspase-6, Z-VEID-R110 cleavage fluorescence;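 active = mean inhibition across replicates at least about 35%, with every replicate also reaching that limit, limit read from the data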;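 also: 0% = median of neutral control wells and 100% = no fluorescence left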
TDP2 inh: human TDP2 enzyme inhibitors, primary screen, biochemical, epi absorbance, recombinant enzyme. hit rate 0.34% among 370,000. inhibition, % at 12.8 µM. T5PNP hydrolysis, p-nitrophenol absorbance 415 nm. AID 720702, 2013;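 active = inhibition above the mean of all tested compounds plus 3 SD, set per campaign, cut at about 25% in these data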;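 also: 0% = DMSO with enzyme and 100% = buffer with substrate but no TDP2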
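System: recombinant human TDP2 / Amount: 120 nM TDP2 per well / Also added: 5 mM T5PNP chromogenic substrate / Doses: 12.8 µM single point, 1% DMSO / Incubation: 2 h at 37 °C / Detection: p-Nitrophenol epi absorbance / Evaluation: % inhibition relative to enzyme-containing and enzyme-free wells / Repeats: singlicate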
NSD2 HMT inh: NSD2 histone methyltransferase inhibitors, primary screen, biochemical, AlphaScreen, single concentration, set 2 | Histone-lysine N-methyltransferase NSD2 (Homo sapiens), O96028 | inhibition, % at 12.5 µM | NSD2 peptide methylation, 120 min | hit rate 0.54% among 310,000; in the data active = inhibition above about 50%
UCH37 inh: inhibitors of human UCH37 deubiquitinase, primary screen, biochemical, Ub-AMC cleavage, fluorescence | inhibition, % (test concentration not listed) | hit rate 0.33% among 330,000 | Ubiquitin carboxyl-terminal hydrolase isozyme L5 (Homo sapiens), Q9Y5K5 | purified proteasome/UCH37;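 active = mean inhibition over replicate wells above about 20%, limit read from the data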;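 also: 0% = compound-free wells with enzyme and 100% = wells lacking proteasome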
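System: Proteasome-associated human UCH37 deubiquitinase; Input: 0.15 nM proteasome in added enzyme buffer; Also added: Ub-AMC substrate from 1 µM stock; Incubation: 30 min compound-proteasome preincubation then 25 min substrate reaction, room temperature; Detection: fluorescence, ex 355 nm, em 460 nm; Read-out: % inhibition of Ub-AMC cleavage fluorescence; Benchmarks: no-proteasome and no-compound wells.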
LEDGF integ inh: blockers of LEDGF/p75-dependent integrase strand transfer – biochemical, TR-FRET, high throughput, primary screen. HIV-1 integrase (with human LEDGF/p75). TR-FRET IN-LEDGF/p75 DNA integration, Eu/Cy5. inhibition, % at 3.7 µM. hit rate 0.64% among 370,000. AID 743269, 2014;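 active = inhibition above the screen-wide mean plus 3 SD, cut at about 13% in these data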;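 also: signal is the Cy5 over europium emission ratio at 671 and 618 nm; 0% = plate median of compound wells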
IN multimer up: HIV-1 IN multimer formation enhancers, counter-screen for LEDGF/p75 integration inhibitor project, biochemical, TR-FRET | shares compounds with LEDGF integ inh | TR-FRET HIV-1 integrase multimerization | activation, % at 7.7 µM | hit rate 17% among 2,000 | AID 1053131, 2014; in the data active = activation above about 8.9%
TRFRET interf: TR-FRET optical interference artefacts, confirmation, artefact control for LEDGF/p75-dependent integration inhibitor project, biochemical, HIV-1 IN multimerization | shares compounds with LEDGF integ inh | 2,000 tested, under 10 active | TR-FRET optical interference counterscreen | inhibition, % at 7.7 µM;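 active = inhibition above the mean over all tested compounds plus 3 SD, which no compound reached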;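 also: 0% = integrase with antibodies and DMSO and 100% = antibodies without integrase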
IN-LEDGF confirm: inhibitors of HIV-1 IN-LEDGF/p75 DNA integration, confirmation, biochemical, TR-FRET; hit rate 36% among 2,000; shares compounds with LEDGF integ inh; TR-FRET LEDGF/p75-dependent HIV-1 integration; inhibition, % at 3.7 µM; in the data active = inhibition above about 14%
Active calls of the source: *; . = no result shown. In the library only some 1.3% were active in any assay of this set; here they are far more common.

SMILES	CASP6 VEID inh	TDP2 inh	NSD2 HMT inh	UCH37 inh	LEDGF integ inh	IN multimer up	TRFRET interf	IN-LEDGF confirm
COc1ccc(-n2c(SCC(=O)Nc3ccccc3)nc(O)cc2=O)cc1	4.4	0.4	0.7	1.9	53.5*	0.2	-0.9	-3.3
O=C(c1ccco1)[C@@H]1[C@@H]2C(=O)N(c3ccc(Br)cc3)C(=O)[C@@H]2C2c3ccccc3C=CN21 (some centres not stated)	.	6.7	.	5.1	11.7	.	.	.
COC(=O)C[C@H]1C[C@H]2c3cc(NC(=O)Cc4ccncc4)ccc3O[C@H]2[C@@H](CO)O1	-16.8	4.7	.	.	14.4*	-0.1	0.3	-4.8
FC(F)(F)c1ccccc1C=NNc1ccccn1	.	.	.	5.3	.	.	.	.
O=C(NCCN1CCCC1)C1CC(=O)N(C2CCCCC2)C1 (configuration not stated)	.	3.8	0.3	-3.4	26.4*	-0.5	2.7	-4.5
Cc1cccc[n+]1CCCCCCCCCC[n+]1ccccc1C	-24.2	14.5	-2.5	0.2	21.3*	0.0	0.1	-4.5
CC(C)n1cc(C=NNC(=O)c2cc3c(ccc4ccccc43)o2)c2ccccc21	.	.	.	-26.0	.	.	.	.
CC(CCc1ccccc1)NC(=O)CN1CCc2ccccc2C1 (configuration not stated)	1.1	-15.3	-0.3	0.9	14.7*	-1.9	6.7	-7.4
CC(=O)Nc1ccc(S(=O)(=O)NCCSc2ccccn2)cc1	.	9.8	-1.3	-2.1	0.1	.	.	.
Cc1ccc(C)c(OCc2cc(C(=O)N3CCOCC3)no2)c1	2.7	9.7	-0.9	1.3	-4.0	.	.	.
CN1/C(=C\C=C2/SC(=S)NC2=O)C(C)(C)c2ccccc21	-15.0	1.5	.	8.4	-1.0	.	.	.
COc1ccc2nc(C)cc(SCC(=O)NN=Cc3cccc4ccccc34)c2c1	.	.	.	-3.6	.	.	.	.
O=C(O)c1ccc(-n2cccc2/C=C2/NC(=O)N(c3cccc(Cl)c3)C2=O)cc1	80.8*	-6.2	.	11.4	33.0*	12.5*	-63.0	31.3*
S=C(NN=Cc1ccc2c(c1)OCO2)NC1CC2CCC1C2 (configuration not stated)	.	.	.	2.2	.	.	.	.
Cc1noc(/C=C/N(C)C)c1S(=O)(=O)N1CCCC(C(=O)Nc2ccc3c(c2)OCO3)C1 (configuration not stated)	-3.1	-10.1	.	6.2	14.7*	-1.2	6.2	-4.2
O=C(O)c1ccc(/C=N/Nc2ccc(Cl)nn2)cc1	0.4	-3.9	0.2	.	20.8*	1.1	-5.5	0.8
Oc1c(Br)cc(Br)c2cccnc12	10.5	7.5	.	.	0.4	.	.	.
COc1ccccc1N1CCN(CC(O)=C(C#N)c2nc(-c3ccccc3)cs2)CC1	.	.	.	3.1	.	.	.	.
O=C1OC(/C=C/c2ccc(Cl)cc2)=NC/1=C/c1ccco1	.	5.7	1.8	4.5	17.3*	0.5	-2.6	1.9
CCOC(=O)CCCCC(=O)c1[nH]c(=O)[nH]c1CSc1nnc2c3ccccc3n(C(C)C)c2n1	.	3.6	9.2	6.2	27.6*	0.3	-1.6	11.4
Cc1ccc(NC(=O)C2CCCN(S(=O)(=O)c3cnc[nH]3)C2)c(Br)c1 (configuration not stated)	0.5	-6.9	.	3.6	-3.5	.	.	.
COc1cccc(CN2C(=O)CCC2(C)C(=O)NC2CCCC2)c1 (configuration not stated)	.	1.3	-0.3	0.1	22.1*	0.5	-2.5	2.9
Cc1c(N=Nc2ccc(O)cc2)c(=O)n(-c2ccccc2)n1C	5.2	-10.9	-0.8	2.8	-0.1	.	.	.
Cc1cc(C(=O)NN=Cc2ccc([N+](=O)[O-])cc2)c2ccccc2n1	.	.	.	3.5	.	.	.	.
CCCNC(=O)C1(C)CCN(CCC(=O)c2ccc(Br)cc2)C1 (configuration not stated)	-2.7	-1.5	-1.3	.	62.9*	0.1	-0.7	0.4
SMILES	CASP6 VEID inh	TDP2 inh	NSD2 HMT inh	UCH37 inh	LEDGF integ inh	IN multimer up	TRFRET interf	IN-LEDGF confirm
O=S(=O)(Nc1ccc(Cc2ccncc2)cc1)N1CCCC1	.	9.1	-2.3	0.6	24.9*	1.2	-4.5	1.8
O=C(Nc1nccs1)Oc1ccccc1	.	3.3	-1.3	3.3	16.4*	1.1	-3.9	-9.8
Cc1ccc(-c2csc(NC(=O)c3cccc(C)c3)c2C(=O)O)cc1	-1.0	-6.8	2.0	-1.3	-1.4	.	.	.
C=CCN1C(=O)/C(=C/c2ccc(OCC(=O)O)cc2)SC1=Nc1nccs1	.	.	.	14.9	.	.	.	.
CCOC(=O)N1CCN(C(=O)COc2ccc(S(=O)(=O)NC3CCCCC3)cc2C)CC1	.	3.7	-0.6	3.8	15.7*	2.0	-7.1	-2.3
O=C1NC(=O)C(c2ccccc2[N+](=O)[O-])=C1Nc1ccc(O)c(Cl)c1	23.3	17.8	.	1.1	25.8*	5.4	-19.3	1.2
COc1cc(C)cc(C(=O)O)c1C1=C(O)c2cccc(O)c2C(=O)C1=O	29.7	-11.5	.	6.1	18.4*	13.0*	-65.4	18.6*
Cn1cccc1/C=C1\CCC/C(=C\c2cccn2C)C1=O	.	3.0	.	6.2	18.7*	1.3	-6.4	-3.8
CC(O)C(=O)N/N=C/c1cccc2ccccc12 (configuration not stated)	0.7	-6.7	0.5	.	2.7	.	.	.
Cc1cc(/C=C2\SC(=O)NC2=O)c(C)n1-c1ccc(N(C)C)cc1	-0.8	0.5	1.5	1.8	42.2*	1.7	-6.1	-0.8
CCN(CC)c1ccc(C=NNc2nc(C)cc(C)n2)c(O)c1	.	.	.	2.7	.	.	.	.
CCOC(=O)C(=O)NN=Cc1ccco1	.	.	.	7.6	.	.	.	.
CCOC(=O)C1=NS(=O)(=O)NC(C)=C1	35.5*	-1.1	.	0.9	15.6*	0.1	-0.7	-0.8
CCCn1c2ccccc2c2nnc(SCc3[nH]c(=O)[nH]c3C(=O)CCCCC(=O)OCC)nc21	.	2.6	5.2	3.8	29.5*	0.8	-4.2	18.8*
N#C/C(=N/Nc1ccc([N+](=O)[O-])cc1)C(=N)N1CCCCC1	3.4	3.8	14.5	.	-4.1	.	.	.
